The results in this text go back to ChEMBL document CHEMBL2380295, “Structure-activity studies on the side chain of a simplified analog of aplysiatoxin (aplog-1) with anti-proliferative activity” (Bioorg Med Chem, 2013).

Structures are written as SMILES.

System in one data set: not listed separately
The experiment in a line: Cytotoxicity against human Raji cells assessed as cell viability at 10^-6 M. The class given is cell-based. Particulars: read-out: Activity.
For the compound `CC1(C)CC[C@@H]2CC(=O)O[C@@H](CO)CC(=O)O[C@@H]3C[C@@H](CCCCc4cc(O)ccc4I)O[C@@]1(C3)O2`, the viability at 1 µM turned out to be 50%.

System in a further data set: not listed separately
As to the kind of experiment: Cytotoxicity against human Raji cells assessed as cell viability at 10^-7 M. Type of data set: cell-based. As to conditions: read-out: Activity.
Regarding `CC1(C)CC[C@@H]2CC(=O)O[C@@H](CO)CC(=O)O[C@@H]3C[C@@H](CCCCc4cc(O)ccc4I)O[C@@]1(C3)O2`, the viability at 0.1 µM came out at 50%.

The next data set concerns Human gammaherpesvirus 4. As to the kind of experiment: Induction of EBV-early antigen expressed in human Raji cells at 10^-6 M after 48 hrs by immunofluorescence assay relative to control. Type of data set: organism-based. Particulars: human gammaherpesvirus 4, raji, 1 µM. An outline of the steps:
(§1)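 Raji B-lymphoblastoid cells (5 × 10^5/mL) in RPMI 1640 with 10% FBS, with 4 mM sodium n-butyrate as synergist and test compound at 10^-7 or 10^-6 M (final DMSO 0.4%). Incubated 48 h at 37 °C under 5% CO2. Smears were stained by indirect immunofluorescence using NPC patient serum and FITC anti-human IgG. At least 500 cells counted; % EA-positive recorded; n = 3, SEM.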
As for `CC1(C)CC[C@@H]2CC(=O)O[C@@H](CO)CC(=O)O[C@@H]3C[C@@H](CCCCc4cc(O)ccc4I)O[C@@]1(C3)O2`, the Activity is given as 1.4%.

For a further data set, the system named is Human gammaherpesvirus 4. As to the kind of experiment: Induction of EBV-early antigen expressed in human Raji cells at 10^-7 M after 48 hrs by immunofluorescence assay relative to control. Type of data set: organism-based. As to conditions: human gammaherpesvirus 4, raji, 0.1 µM. An outline of the steps: as §1
`CC1(C)CC[C@@H]2CC(=O)O[C@@H](CO)CC(=O)O[C@@H]3C[C@@H](CCCCc4cc(O)ccc4I)O[C@@]1(C3)O2` gave an Activity of 1.3%.

The subject of a further data set is PC-3. The experiment in a line: Growth inhibition of human PC3 cells after 48 hrs by sulforhodamine B assay. Type of data set: functional. Particulars: PC-3, 48 h. An outline of the steps:
(§2)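 Yamori 39-line human cancer panel, NCI method with modifications. Cells plated in RPMI 1640 plus 5% FBS, attached overnight, then exposed 48 h to compound at 10^-8, 10^-7, 10^-6, 10^-5 and 10^-4 M. Sulforhodamine B staining read at 525 nm; % growth = 100[(T−T0)/(C−T0)] from duplicate-point averages, with T0 the time-zero absorbance. GI50 is the concentration giving 50.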
A general note: In SRB staining, fixed cells bind dye roughly in proportion to their protein.
`CC1(C)CC[C@@H]2CC(=O)O[C@@H](CO)CC(=O)O[C@@H]3C[C@@H](CCCCc4cc(O)ccc4I)O[C@@]1(C3)O2` showed a GI50 of 4.68 µM.

Another data set has as its system DU-145. The experiment in a line: Growth inhibition of human DU145 cells after 48 hrs by sulforhodamine B assay. The class given is functional. As to conditions: DU-145, 48 h. A digest of the protocol: as §2
`CC1(C)CC[C@@H]2CC(=O)O[C@@H](CO)CC(=O)O[C@@H]3C[C@@H](CCCCc4cc(O)ccc4I)O[C@@]1(C3)O2`: the GI50 was 12.9 µM.

The test system of another data set is MKN-74. The experiment in a line: Growth inhibition of human MKN74 cells after 48 hrs by sulforhodamine B assay. The class given is functional. As to conditions: MKN-74, 48 h. An outline of the steps:
as §2
Compound `CC1(C)CC[C@@H]2CC(=O)O[C@@H](CO)CC(=O)O[C@@H]3C[C@@H](CCCCc4cc(O)ccc4I)O[C@@]1(C3)O2` had a GI50 of 11.7 µM.

The next data set deals with MKN-28. The experiment in a line: Growth inhibition of human MKN28 cells after 48 hrs by sulforhodamine B assay. Type of data set: functional. Particulars: MKN-28, 48 h. A digest of the protocol:
as §2
For `CC1(C)CC[C@@H]2CC(=O)O[C@@H](CO)CC(=O)O[C@@H]3C[C@@H](CCCCc4cc(O)ccc4I)O[C@@]1(C3)O2`, the GI50 was 0.813 µM.

The test system of the next data set is MKN-45. The experiment in a line: Growth inhibition of human MKN45 cells after 48 hrs by sulforhodamine B assay. As to conditions: MKN-45, 48 h. Type of data set: functional. An outline of the steps:
as §2
On to `CC1(C)CC[C@@H]2CC(=O)O[C@@H](CO)CC(=O)O[C@@H]3C[C@@H](CCCCc4cc(O)ccc4I)O[C@@]1(C3)O2`, for which the GI50 was 12 µM.

The test system of a further data set is MKN-7. As to the kind of experiment: Growth inhibition of human MKN7 cells after 48 hrs by sulforhodamine B assay. The class given is functional. As to conditions: MKN-7, 48 h. A digest of the protocol:
as §2
As for `CC1(C)CC[C@@H]2CC(=O)O[C@@H](CO)CC(=O)O[C@@H]3C[C@@H](CCCCc4cc(O)ccc4I)O[C@@]1(C3)O2`, it took 11.5 µM to inhibit growth by half (GI50).

In the next data set the test system is St-4. The experiment in a line: Growth inhibition of human St-4 cells after 48 hrs by sulforhodamine B assay. The class given is functional. As to conditions: St-4, 48 h. An outline of the steps:
as §2
`CC1(C)CC[C@@H]2CC(=O)O[C@@H](CO)CC(=O)O[C@@H]3C[C@@H](CCCCc4cc(O)ccc4I)O[C@@]1(C3)O2` gave a concentration for 50% growth inhibition (GI50) of 0.427 µM.

System in another data set: not listed separately
The experiment in a line: Growth inhibition of human MKN1 cells after 48 hrs by sulforhodamine B assay. Type of data set: functional. Particulars: MKN-1, 48 h. An outline of the steps:
as §2
The compound `CC1(C)CC[C@@H]2CC(=O)O[C@@H](CO)CC(=O)O[C@@H]3C[C@@H](CCCCc4cc(O)ccc4I)O[C@@]1(C3)O2` gave a 50% growth inhibitory concentration (GI50) of 10.7 µM.

System in another data set: not listed separately
The experiment in a line: Growth inhibition of human RXF631L cells after 48 hrs by sulforhodamine B assay. Type of data set: functional. Particulars: RXF 631, 48 h. An outline of the steps:
as §2
Compound `CC1(C)CC[C@@H]2CC(=O)O[C@@H](CO)CC(=O)O[C@@H]3C[C@@H](CCCCc4cc(O)ccc4I)O[C@@]1(C3)O2` had a GI50 of 12.9 µM.

The next data set relates to ACHN. The experiment in a line: Growth inhibition of human ACHN cells after 48 hrs by sulforhodamine B assay.
Settings: not given
Type of data set: functional. An outline of the steps:
as §2
In turn, `CC1(C)CC[C@@H]2CC(=O)O[C@@H](CO)CC(=O)O[C@@H]3C[C@@H](CCCCc4cc(O)ccc4I)O[C@@]1(C3)O2` gave a GI50 of 10.7 µM.

The test system of the next data set is OVCAR-8. The experiment in a line: Growth inhibition of human OVCAR8 cells after 48 hrs by sulforhodamine B assay. Type of data set: functional. Particulars: OVCAR-8, 48 h. A digest of the protocol: as §2
The compound `CC1(C)CC[C@@H]2CC(=O)O[C@@H](CO)CC(=O)O[C@@H]3C[C@@H](CCCCc4cc(O)ccc4I)O[C@@]1(C3)O2` showed a GI50 of 16.2 µM.

The subject of the next data set is SK-OV-3. The experiment in a line: Growth inhibition of human SKOV3 cells after 48 hrs by sulforhodamine B assay. Type of data set: functional. As to conditions: SK-OV-3, 48 h. A digest of the protocol:
as §2
Take `CC1(C)CC[C@@H]2CC(=O)O[C@@H](CO)CC(=O)O[C@@H]3C[C@@H](CCCCc4cc(O)ccc4I)O[C@@]1(C3)O2`: it took 15.8 µM to inhibit growth by half (GI50).

Another data set concerns OVCAR-5. As to the kind of experiment: Growth inhibition of human OVCAR5 cells after 48 hrs by sulforhodamine B assay. The class given is functional. Particulars: OVCAR-5, 48 h. An outline of the steps: as §2
`CC1(C)CC[C@@H]2CC(=O)O[C@@H](CO)CC(=O)O[C@@H]3C[C@@H](CCCCc4cc(O)ccc4I)O[C@@]1(C3)O2` showed a GI50 of 5.13 µM.

Another data set concerns OVCAR-3. The experiment in a line: Growth inhibition of human OVCAR3 cells after 48 hrs by sulforhodamine B assay. The class given is functional. Particulars: OVCAR-3, 48 h. A digest of the protocol:
as §2
On to `CC1(C)CC[C@@H]2CC(=O)O[C@@H](CO)CC(=O)O[C@@H]3C[C@@H](CCCCc4cc(O)ccc4I)O[C@@]1(C3)O2`, for which growth was halved (GI50) at 5.89 µM.

The subject of the next data set is OVCAR-4. The experiment in a line: Growth inhibition of human OVCAR4 cells after 48 hrs by sulforhodamine B assay. Type of data set: functional. Particulars: OVCAR-4, 48 h. An outline of the steps: as §2
The compound `CC1(C)CC[C@@H]2CC(=O)O[C@@H](CO)CC(=O)O[C@@H]3C[C@@H](CCCCc4cc(O)ccc4I)O[C@@]1(C3)O2` had a GI50 of 13.8 µM.

The subject of the next data set is DMS-114. As to the kind of experiment: Growth inhibition of human DMS114 cells after 48 hrs by sulforhodamine B assay. As to conditions: DMS-114, 48 h. Type of data set: functional. A digest of the protocol: as §2
For the compound `CC1(C)CC[C@@H]2CC(=O)O[C@@H](CO)CC(=O)O[C@@H]3C[C@@H](CCCCc4cc(O)ccc4I)O[C@@]1(C3)O2`, halving of growth (GI50) required 11 µM.

The next data set has as its system LOX IMVI. The experiment in a line: Growth inhibition of human LOXIMVI cells after 48 hrs by sulforhodamine B assay. The class given is functional.
Settings: not given
An outline of the steps:
as §2
In the case of `CC1(C)CC[C@@H]2CC(=O)O[C@@H](CO)CC(=O)O[C@@H]3C[C@@H](CCCCc4cc(O)ccc4I)O[C@@]1(C3)O2`, growth was halved (GI50) at 2 µM.

For the next data set, the system named is A549. As to the kind of experiment: Growth inhibition of human A549 cells after 48 hrs by sulforhodamine B assay. Type of data set: functional. As to conditions: A549, 48 h. An outline of the steps:
as §2
As to `CC1(C)CC[C@@H]2CC(=O)O[C@@H](CO)CC(=O)O[C@@H]3C[C@@H](CCCCc4cc(O)ccc4I)O[C@@]1(C3)O2`, growth was halved (GI50) at 4.07 µM.

For another data set, the system named is DMS-273. As to the kind of experiment: Growth inhibition of human DMS273 cells after 48 hrs by sulforhodamine B assay. Type of data set: functional. Particulars: DMS-273, 48 h. An outline of the steps:
as §2
In turn, `CC1(C)CC[C@@H]2CC(=O)O[C@@H](CO)CC(=O)O[C@@H]3C[C@@H](CCCCc4cc(O)ccc4I)O[C@@]1(C3)O2` gave a GI50 of 0.251 µM.

The term GI50 denotes the concentration that inhibits growth by half. Read a low GI50 as greater sensitivity of the cells.
